Data set [1] in a line: Fluorophore characterization: emission spectra in solvents. The class given is physicochemical. To be noted: fluorometer. The essentials: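 JP-N3 emission spectra were recorded in toluene, acetone, MeOH and H2O. Each spectrum was fitted with a single six-component split pseudo-Voigt curve to give a reference line shape.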
The subject of another data set is Kv2.1 closed state VSD. To be noted: ref [22], cited from earlier work; for effect on channel opening / gating charge: Kv2.1.
A further data set addresses T1, Kv2.1 channels (Rattus norvegicus, UniProt P15387).
T1 sequence (P15387 1-857): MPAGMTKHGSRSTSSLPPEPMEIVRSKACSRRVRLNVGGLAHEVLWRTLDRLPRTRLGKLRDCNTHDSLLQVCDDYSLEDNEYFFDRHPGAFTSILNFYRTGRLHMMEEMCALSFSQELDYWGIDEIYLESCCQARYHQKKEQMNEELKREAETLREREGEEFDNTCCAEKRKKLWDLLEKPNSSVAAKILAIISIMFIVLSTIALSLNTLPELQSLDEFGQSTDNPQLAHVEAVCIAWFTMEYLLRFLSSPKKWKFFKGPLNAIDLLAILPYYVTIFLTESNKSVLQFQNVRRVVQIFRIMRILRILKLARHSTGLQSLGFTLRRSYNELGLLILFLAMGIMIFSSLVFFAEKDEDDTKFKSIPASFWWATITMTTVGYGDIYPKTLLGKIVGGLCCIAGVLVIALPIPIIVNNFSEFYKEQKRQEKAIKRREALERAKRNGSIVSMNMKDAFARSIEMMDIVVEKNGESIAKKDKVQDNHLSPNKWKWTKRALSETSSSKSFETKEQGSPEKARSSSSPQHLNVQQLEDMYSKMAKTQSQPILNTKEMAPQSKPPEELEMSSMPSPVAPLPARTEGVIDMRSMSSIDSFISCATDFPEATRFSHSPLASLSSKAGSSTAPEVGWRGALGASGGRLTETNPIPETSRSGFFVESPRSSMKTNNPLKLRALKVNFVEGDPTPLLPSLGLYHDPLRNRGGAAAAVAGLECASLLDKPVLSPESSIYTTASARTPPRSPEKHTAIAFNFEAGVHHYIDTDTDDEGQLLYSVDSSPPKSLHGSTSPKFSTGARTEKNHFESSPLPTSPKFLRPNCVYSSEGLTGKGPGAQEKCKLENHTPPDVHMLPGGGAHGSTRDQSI
As to conditions: values for GxTX are from ref [23], cited from earlier work.

For the next data set, the system named is mice. To be noted: injected into mice; no reference or experiment given; cited from earlier work.

Where two headings read alike, the source gives them in different places.

Regarding `[N-]=[N+]=NCc1cc(=O)cc2oc3c4c5c(cc3nc1-2)CCCN5CCC4` [JP-N3, 10-(azidomethyl)-julolidino-phenoxazinone], in data set [1] (200 nM JP-N3, anhydrous MeOH), the “emission peak in MeOH” value is 640 nm. Further, in data set [1] (200 nM JP-N3, anhydrous hydrocarbon solvent), the “emission peak in hydrocarbon” value is on record as 609 nm.
As to Met35Nle guangxitoxin-1E [GxTX], in the data set on Kv2.1 closed state VSD, the “effect on channel opening / gating charge” value was “inhibiting early, fast gating charge transitions”. Besides, at Kv2.1 channels (0 mV), the Kd is 1520 ± 810 nM, the koff is 38 ± 9 × 10^−3 s^−1 and the kon is given as 2.5 ± 1.2 × 10^−5 s^−1 nM^−1. Also, on Kv2.1 channels (−100 mV), the Kd was 2.55 ± 1.01 nM, the koff is recorded as 0.84 ± 0.18 × 10^−3 s^−1 and the kon was 3.30 ± 1.10 × 10^−4 s^−1 nM^−1.
Consider “guangxitoxin-1E (EGECGGFWWKCGSGKPACCPKYVCSPKWGLCNFPMP; UniProt P84835 1-36, looked up) [GxTX-1E]”, for which, in the data set with Kv2.1 closed state VSD, the “effect on channel opening / gating charge” value was “shifting channel opening to more depolarized potentials” and the “affinity for Kv2.1 closed state VSD relative to its open state” value is reported as 5400 fold. In the data set with mice, the toxicity result was “no toxicity up to 10 mg/kg”.

Values taken from publication PMC7894042 (ACS chemical neuroscience, 2020).
